Sampled rows, rich in hits. Any-hit rate of the full collection: about 1.8%.
NR1D1 modulator – modulates human Rev-erb alpha binding to DNA. P20393. Rev-erbα–FITC-DNA binding, fluorescence polarization, 90 min. activity, % at 10 µM. actives 0.79% (n = 370,000);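 active = activity above about 14%, limit read from the data; passing the limit was not always enough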;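 note: 0% = DMSO wells with 35 nM protein and 100% = DMSO wells with 750 nM protein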
Target sequence (P20393 whole entry, looked up): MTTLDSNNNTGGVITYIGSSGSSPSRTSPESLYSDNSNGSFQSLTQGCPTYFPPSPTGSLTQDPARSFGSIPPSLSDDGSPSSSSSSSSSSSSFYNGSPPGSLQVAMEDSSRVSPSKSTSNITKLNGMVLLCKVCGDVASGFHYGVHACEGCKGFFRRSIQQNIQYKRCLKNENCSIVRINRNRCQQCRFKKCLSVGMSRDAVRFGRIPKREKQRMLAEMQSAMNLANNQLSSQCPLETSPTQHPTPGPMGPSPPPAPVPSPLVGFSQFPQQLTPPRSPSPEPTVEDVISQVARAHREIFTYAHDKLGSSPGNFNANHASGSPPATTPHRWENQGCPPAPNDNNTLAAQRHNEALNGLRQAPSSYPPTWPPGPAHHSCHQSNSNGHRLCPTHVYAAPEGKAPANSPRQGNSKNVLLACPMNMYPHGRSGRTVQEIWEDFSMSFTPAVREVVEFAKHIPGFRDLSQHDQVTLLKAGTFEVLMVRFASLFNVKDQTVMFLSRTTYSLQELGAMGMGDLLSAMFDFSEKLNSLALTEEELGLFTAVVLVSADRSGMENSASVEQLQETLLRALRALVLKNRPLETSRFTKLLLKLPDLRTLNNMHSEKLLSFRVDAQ
Tb MetRS inh – blocks T. brucei methionyl-tRNA synthetase activity | purified T. brucei MetRS, ATP depletion, Kinase-Glo luminescence | inhibition, % at 11.9 µM | actives 0.4% (n = 360,000);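 active = inhibition above a per-plate cutoff of the control wells' mean inhibition plus 3 SD, cut at about 5.5% in these data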;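 note: 0% = DMSO wells median and 100% = median of wells with control inhibitor compound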
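Test system – parasite MetRS enzyme · Reagent – substrates ATP, L-methionine and bulk Escherichia coli tRNA · Doses – 11.9 µM compound single dose, 0.9% DMSO · Times – 15 min enzyme-compound preincubation, 2 h reaction, 10 min detection, 25 °C · Signal – Kinase-Glo luminescence, ATP depletion format · Controls – DMSO-only wells as low control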
PG9 Ab binder – small molecules binding HIV-1 gp120 antibody PG9; TR-FRET gp120-PG9 antibody binding; inhibition, % at 6.7 µM; actives 0.43% (n = 360,000); AID 624416; in the data active = inhibition above about 8.5%
Rin1 Abl inh – human Rin1-Abl interaction inhibition | P00519+Q13671 | inhibition, % at 7.35 µM | TR-FRET Rin1/Abl binding, biochemical | AID 588664 | actives 0.4% (n = 360,000); in the data active = inhibition above about 5%, passing the limit was not always enough
NR1D1 mod conf – confirmation of modulators of human Rev-erb alpha DNA binding; Rev-erb alpha FITC-DNA binding, fluorescence polarization, 90 min; actives 61% (n = 3,000); shares compounds with NR1D1 modulator; activation, % at 25 µM;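 active = activation at or above a set limit, or at least 3 SD above the negative control mean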;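 note: 0% = 35 nM protein with DMSO and 100% = 750 nM protein high control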
RORg counter – counter-screen for Rev-erb alpha modulators: RORgamma DNA binding. shares compounds with NR1D1 modulator. purified RORgamma protein-FITC-DNA binding, fluorescence polarization. IC50, µM. actives 8% (n = 910). AID 1259320;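 active = Compounds whose fitted half-maximal concentration for disrupting protein-DNA binding is below 10 micromolar; the record names Rev-erb in its text, so the target is in doubt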
* hit, by the source's call.

For CC1CC(C)CN(c2oc(-c3ccccc3Cl)nc2C#N)C1 (configuration not stated) the results were NR1D1 modulator 18*, Tb MetRS inh 0, PG9 Ab binder -1, Rin1 Abl inh -5 and NR1D1 mod conf -14.
`CCC(=O)Nc1ccc(NC(=O)c2ccc3c(c2)OCO3)cc1` gave NR1D1 modulator -2, Tb MetRS inh -1, PG9 Ab binder 2 and Rin1 Abl inh 0.
`CCc1nnc2sc(-c3ccc(NC(=O)CSc4ccc(Cl)cc4)cc3)nn12` gave NR1D1 modulator 32*, Tb MetRS inh -1, PG9 Ab binder 0, Rin1 Abl inh -3 and NR1D1 mod conf 21*.
Screening COCCCNCCCCOc1ccc(Br)cc1Cl returned NR1D1 modulator -2, Tb MetRS inh 4, PG9 Ab binder -1 and Rin1 Abl inh -1.
`OC[C@@H]1CN(Cc2ccc(-c3ccccc3)cc2)C[C@H](n2cnc3c(Nc4ccccc4)ncnc32)O1` gave NR1D1 modulator -3, Tb MetRS inh 0, PG9 Ab binder 0 and Rin1 Abl inh 2.
COC(=O)[C@H]1C[C@@]2(N3CCCC3)c3ccccc3N[C@H]2N1S(=O)(=O)c1ccc([N+](=O)[O-])cc1 was read as NR1D1 modulator -3.
CNCC[C@@H](Oc1ccccc1)c1ccccc1 was read as NR1D1 modulator -7.
For N#Cc1ccc(Oc2ccc(-c3cnc4ccccc4n3)cc2)cc1C#N the results were NR1D1 modulator 51*, Tb MetRS inh -1, PG9 Ab binder 0, Rin1 Abl inh -3 and NR1D1 mod conf 30*.
Screening CCOC(=O)c1sc(NC(=O)c2ccc(S(=O)(=O)N3CCCCCC3)cc2)nc1-c1ccccc1 returned NR1D1 modulator 29*, Tb MetRS inh 0, PG9 Ab binder -2, Rin1 Abl inh -2 and NR1D1 mod conf 5.
For COc1ccc(C2C(C#N)=C(N)Oc3cc(C)[nH]c(=O)c32)cc1OC (configuration not stated) the results were NR1D1 modulator 10, Tb MetRS inh 0, PG9 Ab binder -1 and Rin1 Abl inh 0.
Screening COC(=O)[C@]12C[C@H](CC(=O)NCc3cccc4ccccc34)C(=O)N(CCC3=CCCCC3)C1=C[C@H](COCc1ccccc1)O[C@@H]2C returned NR1D1 modulator 1 and PG9 Ab binder 0.
`COc1cccc(NC(=O)CSc2nc3ccccc3c3nc4ccccc4n23)c1` gave NR1D1 modulator 54*, Tb MetRS inh 0, PG9 Ab binder 0, Rin1 Abl inh -4 and NR1D1 mod conf -6.
Screening O=S(=O)(O)c1cccc(N=Nc2c(O)ccc3ccccc23)c1 returned NR1D1 modulator 30*, Tb MetRS inh -1, PG9 Ab binder -8, Rin1 Abl inh -8 and NR1D1 mod conf 6.
`Cc1ccc(S(=O)(=O)c2c(N)n(CCCO)c3nc4ccccc4nc23)cc1` gave NR1D1 modulator 2, Tb MetRS inh 0, PG9 Ab binder -1 and Rin1 Abl inh 4.
COc1ccc(OC)c(C(=O)COC(=O)c2[nH]c(C)c(C(C)=O)c2C)c1 was read as NR1D1 modulator 16*, Tb MetRS inh 0, PG9 Ab binder 8, Rin1 Abl inh 1 and NR1D1 mod conf 10.
COc1ccc(N(C(=O)c2csnn2)C(C(=O)NC2CCCC2)c2cccs2)cc1 (configuration not stated) was read as NR1D1 modulator -4, Tb MetRS inh 0, PG9 Ab binder -1 and Rin1 Abl inh 0.
Screening CCCc1nc2oc3c(NCCCN(C)C)ncnc3c2c2c1CCCC2 returned NR1D1 modulator -7, Tb MetRS inh -1, PG9 Ab binder 1 and Rin1 Abl inh 1.
`CNC(=S)N(Cc1ccc(OC)cc1)Cc1cc2cc(C)ccc2[nH]c1=O` gave NR1D1 modulator 40*, Tb MetRS inh 0, PG9 Ab binder 0, Rin1 Abl inh 7 and NR1D1 mod conf 25*.
O=C(OCCN1CCOCC1)c1ccc(O)cc1 was read as NR1D1 modulator 14*, Tb MetRS inh -1, PG9 Ab binder -3, Rin1 Abl inh -2 and NR1D1 mod conf 2.
For Cc1nc(SC(C(N)=O)c2ccccc2)c(C#N)c(C)c1C (configuration not stated) the results were NR1D1 modulator -4, Tb MetRS inh 0, PG9 Ab binder -4 and Rin1 Abl inh 1.
`Cc1ccc(C(=O)n2ccc3ccc(-c4ccc5ccn(Cc6ccc(C#N)cc6)c5c4)cc32)cc1` gave NR1D1 modulator 40* and NR1D1 mod conf 14*.
Screening O=C(CSc1nnc(-c2cccnc2)n1-c1ccccc1)Nc1ccccc1 returned NR1D1 modulator 9, Tb MetRS inh -1, PG9 Ab binder 1 and Rin1 Abl inh 2.
For N#Cc1c(-c2ccccc2Cl)cc(-c2ccccc2)nc1Br the results were NR1D1 modulator 32*, Tb MetRS inh 0, PG9 Ab binder 4, Rin1 Abl inh -16 and NR1D1 mod conf 22*.
For COc1cc(-c2nc(-c3cccc(C)c3)no2)cc(OC)c1OC the results were NR1D1 modulator -2, Tb MetRS inh 0, PG9 Ab binder 1 and Rin1 Abl inh 4.
For O=C(NNC(=O)c1cccnc1)NC1CCCCC1 the results were NR1D1 modulator -3, Tb MetRS inh 0, PG9 Ab binder 1 and Rin1 Abl inh 1.
`O=C(CSc1nc(-c2ccco2)cc(C(F)(F)F)n1)N1CCCc2ccccc21` gave NR1D1 modulator 25*, Tb MetRS inh 0, PG9 Ab binder 0, Rin1 Abl inh -3 and NR1D1 mod conf 14.
Screening CC(=O)N1C[C@H]2CON(C)[C@H]2C[C@H]1c1ccccc1Br returned NR1D1 modulator 3, Tb MetRS inh -1, PG9 Ab binder -1 and Rin1 Abl inh 0.
Cc1ccccc1N=Nc1ccc(O)c2ncccc12 was read as NR1D1 modulator 7, Tb MetRS inh -1, PG9 Ab binder -3 and Rin1 Abl inh 0.
For COc1ccc2c(CCN3C(=O)c4ccccc4C3=O)c(-c3c(CCN4C(=O)c5ccccc5C4=O)c4ccccc4n3C(=O)OC(C)(C)C)[nH]c2c1 the results were NR1D1 modulator -2.
`COCCN(Cc1cc2cc(C)ccc2n2nnnc12)C(=S)Nc1ccc(OC)cc1` gave NR1D1 modulator -2, Tb MetRS inh 0, PG9 Ab binder 0 and Rin1 Abl inh -2.
Screening Cn1c(=O)c(Sc2ccccc2)c(O)c2ccccc21 returned NR1D1 modulator 5, Tb MetRS inh -1, PG9 Ab binder 0 and Rin1 Abl inh -3.

High-throughput results deposited in PubChem by several laboratories.
